According to ChEMBL document CHEMBL1149071, “Lignans from the wood of Abies pinsapo” (J Nat Prod, 1994):
The source made the active and inactive calls. The calls are words filed in the database; no cut-off is given here.

Assays:
Assay type in all cases: functional, organism-based
Human alphaherpesvirus 1 = test: Antiviral activity against HSV1 at 40 ug/ml
[1] = tested on: Vesicular stomatitis virus; test: Antiviral activity against VSV at 40 ug/ml
Aspergillus niger = test: Antifungal ativity against Aspergillus niger CECT 2089
Summary of the method: (§1)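 Disk diffusion on brain-heart agar plates inoculated with 0.1 ml of 8 h-old fungal cultures grown in CM medium (1% glucose, 0.5% yeast extract, 0.5% malt extract). 5-mm paper disks carrying 1 mg of sample were applied. Plates were held 2 h at 4° for diffusion, then incubated at 28°. Growth-inhibition halo (mm) was read at 18 h.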

Penicillium = test: Antifungal ativity against Penicillium; summary of the method: as §1

| SMILES | Activity (Human alphaherpesvirus 1) | Activity [1] | Activity (Aspergillus niger) | Growth-inhibition halo (Penicillium) |
| --- | --- | --- | --- | --- |
| COc1cc([C@H]2OC[C@H]([C@@H](OC(C)=O)c3ccc(OC(C)=O)c(OC)c3)[C@@H]2COC(C)=O)ccc1OC(C)=O | inactive | inactive | – | – |
| COc1cc(C[C@H]2COC(=O)[C@@H]2Cc2ccc(O)c(OC)c2)ccc1O | inactive | inactive | inactive | inactive |
| COc1cc(C[C@H]2COC(O)[C@@H]2Cc2ccc(O)c(OC)c2)ccc1O (some centres undefined) | inactive | inactive | inactive | inactive |
| COc1cc(C[C@H](COC(C)=O)Oc2ccc(C[C@@H]3[C@@H](Cc4ccc(OC(C)=O)c(OC)c4)CO[C@H]3OC(C)=O)cc2OC)ccc1OC(C)=O | inactive | inactive | – | – |
| COc1cc(C[C@H]2[C@H](OC(C)=O)OC[C@@H]2[C@H](OC(C)=O)c2ccc(OC(C)=O)c(OC)c2)ccc1OC(C)=O | inactive | inactive | – | – |
| COc1cc(C[C@H]2CO[C@H](c3ccc(O)c(OC)c3)[C@H]2CO)ccc1O | inactive | inactive | inactive | inactive |
| COc1cc(C[C@H](CO)Oc2ccc(C[C@H]3C(=O)OC[C@@H]3Cc3ccc(O)c(OC)c3)cc2OC)ccc1O | – | – | inactive | inactive |
| COc1cc(C[C@H]2[C@H](OC(C)=O)O[C@H](c3ccc(OC(C)=O)c(OC)c3)[C@H]2COC(C)=O)ccc1OC(C)=O | inactive | inactive | – | – |
| COc1cc([C@H]2OC[C@H]([C@H](OC(C)=O)c3ccc(OC(C)=O)c(OC)c3)[C@@H]2COC(C)=O)ccc1OC(C)=O | inactive | inactive | – | – |
